In ChEMBL document CHEMBL1240350, “In vitro activity of CEM-101 against Streptococcus pneumoniae and Streptococcus pyogenes with defined macrolide resistance mechanisms” (Antimicrob Agents Chemother, 2010):
Values after ≈ are worked out from the molar mass of the structure shown.

Key:
Streptococcus pneumoniae [1] = test: Antibacterial activity against macrolide-resistant Streptococcus pneumoniae 24 harboring erm(B) gene after 14 passages and 10 compound-free subculturing by retest method; assay type: functional
In short: (§1)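 Multistep selection by daily serial passage in subinhibitory drug concentrations. Medium was cation-adjusted Mueller-Hinton broth plus 5% lysed horse blood. Each day the next inoculum came from the tube 1–2 dilutions below the MIC whose turbidity matched the growth control, for up to 50 days. Clone MICs by CLSI macrodilution; identity to the parent confirmed by SmaI PFGE.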

Streptococcus pyogenes [2] = test: Antibacterial activity against macrolide-resistant Streptococcus pyogenes 2094 harboring erm(A) gene after 5 passages and 10 compound-free subculturing by retest method
Streptococcus pneumoniae [3] = test: Antibacterial activity against macrolide-resistant Streptococcus pneumoniae 1635 harboring erm(A) gene after 32 passages and 10 compound-free subculturing by retest method; assay type: functional; in short: as §1
Streptococcus pyogenes [4] = test: Antibacterial activity against macrolide-susceptible Streptococcus pyogenes 2132 after overnight incubation by agar dilution method
Streptococcus pneumoniae [5] = test: Antibacterial activity against macrolide-susceptible Streptococcus pneumoniae 1077 after 29 passages and 10 compound-free subculturing by retest method; assay type: functional
Streptococcus pneumoniae [6] = test: Antibacterial activity against Streptococcus pneumoniae harboring mef(A) gene after overnight incubation by agar dilution method; assay type: functional
In short: (§2)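 Clinical isolates collected 1998–2008, with macrolide-resistance genes confirmed by PCR. MICs by agar dilution on Mueller-Hinton agar with 5% sheep blood. Inoculum 10^4 CFU/spot, incubated overnight at 35°C in ambient air. S. pneumoniae ATCC 49619 was the quality-control strain in every run.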

Streptococcus pneumoniae [7] = test: Antibacterial activity against macrolide-resistant Streptococcus pneumoniae 3665 harboring mef(A) gene after overnight incubation by agar dilution method; assay type: functional
Streptococcus pneumoniae [8] = test: Antibacterial activity against macrolide-resistant Streptococcus pneumoniae 1076 harboring erm(B) and mef(A) gene after 18 passages and 10 compound-free subculturing by retest method; assay type: functional; in short: as §1
Streptococcus pneumoniae [9] = test: Antibacterial activity against macrolide-susceptible Streptococcus pneumoniae 7127 harboring S20N mutation in L4 ribosomal protein and A105V mutation in L22 ribosomal protein after overnight incubation by agar dilution method; assay type: functional
Streptococcus pyogenes [10] = test: Antibacterial activity against macrolide-resistant Streptococcus pyogenes 237 harboring mutation in L4 ribosomal protein after overnight incubation by agar dilution method
Streptococcus pneumoniae [11] = test: Antibacterial activity against penicillin-susceptible Streptococcus pneumoniae after overnight incubation by agar dilution method; assay type: functional
In short: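 Agar dilution on Mueller-Hinton agar supplemented with 5% sheep blood. Inoculum 10^4 CFU/spot, incubated overnight at 35°C in ambient air. Test strains were clinical pneumococcal isolates. S. pneumoniae ATCC 49619 was included as the quality control strain in each run. MIC range, MIC50 and MIC90 were reported for each susceptibility category.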

Streptococcus pneumoniae [12] = test: Antibacterial activity against macrolide-resistant Streptococcus pneumoniae 3009 harboring mutation in 23S rRNA after 25 passages and 10 compound-free subculturing by retest method; assay type: functional
Streptococcus pyogenes [13] = test: Antibacterial activity against macrolide-resistant Streptococcus pyogenes harboring erm(B) gene after overnight incubation by agar dilution method; assay type: functional
In short: (§3)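 Agar dilution MICs on Mueller-Hinton agar with 5% sheep blood. Inoculum 10^4 CFU/spot, incubated overnight at 35°C in ambient air. Clinical S. pneumoniae or group A streptococcal isolates; resistance genotypes (erm(B), erm(A), mef(A)/mef(E)) were assigned by PCR. S. pneumoniae ATCC 49619 served as QC strain in each run. Range, MIC50 and MIC90 reported per phenotype group.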

Streptococcus pneumoniae [14] = test: Antibacterial activity against macrolide-susceptible Streptococcus pneumoniae 1077 after 15 passages and 10 compound-free subculturing by retest method; assay type: functional
Streptococcus pneumoniae [15] = test: Antibacterial activity against Streptococcus pneumoniae harboring mutation in 23S rRNA after overnight incubation by agar dilution method; assay type: functional; in short: as §2
Streptococcus pneumoniae [16] = test: Antibacterial activity against macrolide-susceptible Streptococcus pneumoniae 1077 after 43 passages and 10 compound-free subculturing by retest method; assay type: functional
Streptococcus pyogenes [17] = test: Antibacterial activity against Streptococcus pyogenes harboring mef(A) gene after overnight incubation by agar dilution method; assay type: functional; in short: as §2
Streptococcus pyogenes [18] = test: Antibacterial activity against macrolide-resistant Streptococcus pyogenes 2011 harboring mef(A) gene after overnight incubation by agar dilution method
Streptococcus pyogenes [19] = test: Antibacterial activity against macrolide-resistant Streptococcus pyogenes 2368 harboring erm(B) gene after 18 passages and 10 compound-free subculturing by retest method
Streptococcus pyogenes [20] = test: Antibacterial activity against macrolide-resistant Streptococcus pyogenes 2094 harboring erm(A) gene after 22 passages and 10 compound-free subculturing by retest method
Streptococcus pneumoniae [21] = test: Antibacterial activity against macrolide-resistant Streptococcus pneumoniae 2686 harboring mutation in L4 ribosomal protein after 22 passages and 10 compound-free subculturing by retest method; assay type: functional
Streptococcus pyogenes [22] = test: Antibacterial activity against macrolide-resistant Streptococcus pyogenes 2094 harboring erm(A) gene after 43 passages and 10 compound-free subculturing by retest method
Streptococcus pneumoniae [23] = test: Antibacterial activity against macrolide-susceptible Streptococcus pneumoniae 7127 harboring S20N mutation in L4 ribosomal protein and A105V mutation in L22 ribosomal protein after 29 passages and 10 compound-free subculturing by retest method; assay type: functional
Streptococcus pyogenes [24] = test: Antibacterial activity against macrolide-resistant Streptococcus pyogenes 2094 harboring erm(A) gene after 34 passages and 10 compound-free subculturing by retest method
Streptococcus pneumoniae [25] = test: Antibacterial activity against macrolide-resistant Streptococcus pneumoniae 2686 harboring mutation in L4 ribosomal protein after overnight incubation by agar dilution method; assay type: functional
Streptococcus pyogenes [26] = test: Antibacterial activity against macrolide-resistant Streptococcus pyogenes 2011 harboring mef(A) gene after 35 passages and 10 compound-free subculturing by retest method
Streptococcus pneumoniae [27] = test: Antibacterial activity against macrolide-susceptible Streptococcus pneumoniae after overnight incubation by agar dilution method; assay type: functional; in short: as §3
Streptococcus pneumoniae [28] = test: Antibacterial activity against Streptococcus pneumoniae harboring erm(A) gene after overnight incubation by agar dilution method; assay type: functional; in short: as §2
Streptococcus pneumoniae [29] = test: Antibacterial activity against macrolide-resistant Streptococcus pneumoniae 1635 harboring erm(A) gene after 49 passages and 10 compound-free subculturing by retest method; assay type: functional; in short: as §1
Streptococcus pneumoniae [30] = test: Antibacterial activity against Streptococcus pneumoniae harboring erm(B) and mef(A) gene after overnight incubation by agar dilution method; assay type: functional; in short: as §2
Streptococcus pneumoniae [31] = test: Antibacterial activity against macrolide-resistant Streptococcus pneumoniae harboring erm(B) gene after overnight incubation by agar dilution method; assay type: functional; in short: as §3
[32] = Streptococcus pneumoniae, 24, read-out: MIC

Row | SMILES | MIC (Streptococcus pneumoniae [1]; [32]) [µg/mL] | MIC (Streptococcus pyogenes [2]) [µg/mL] | MIC (Streptococcus pneumoniae [3]) [µg/mL] | MIC (Streptococcus pyogenes [4]) [µg/mL] | MIC (Streptococcus pneumoniae [5]) [µg/mL] | MIC50 (Streptococcus pneumoniae [6]) [µg/mL] | MIC90 (Streptococcus pneumoniae [6]) [µg/mL] | MIC (Streptococcus pneumoniae [7]) [µg/mL] | MIC (Streptococcus pneumoniae [8]) [µg/mL] | MIC (Streptococcus pneumoniae [9]) [µg/mL] | MIC (Streptococcus pyogenes [10]) [µg/mL] | MIC50 (Streptococcus pneumoniae [11]) [µg/mL] | MIC90 (Streptococcus pneumoniae [11]) [µg/mL] | MIC (Streptococcus pneumoniae [12]) [µg/mL] | MIC50 (Streptococcus pyogenes [13]) [µg/mL] | MIC90 (Streptococcus pyogenes [13]) [µg/mL] | MIC (Streptococcus pneumoniae [14]) [µg/mL] | MIC (Streptococcus pneumoniae [15]) [µg/mL] | MIC (Streptococcus pneumoniae [16]) [µg/mL] | MIC (Streptococcus pyogenes [19]) [µg/mL] | also measured
1 | CC[C@H]1OC(=O)[C@H](C)[C@@H](O[C@H]2C[C@@](C)(OC)[C@@H](O)[C@H](C)O2)[C@H](C)[C@@H](O[C@@H]2O[C@H](C)C[C@H](N(C)C)[C@H]2O)[C@](C)(O)C[C@@H](C)CN(C)[C@H](C)[C@@H](O)[C@]1(C)O [AZITHROMYCIN] | > 64 | > 64 | 4 (≈ 5.34 µM) | 0.06 (≈ 0.0801 µM) | > 64 | 4 (≈ 5.34 µM) | 8 (≈ 10.7 µM) | 8 (≈ 10.7 µM) | > 64 | 0.06 (≈ 0.0801 µM) | 4 (≈ 5.34 µM) | 4 (≈ 5.34 µM) | > 64 | > 64 | > 64 | > 64 | > 64 | 32 (≈ 42.7 µM) | 0.03 (≈ 0.0401 µM) | > 64 | MIC50 (Streptococcus pyogenes [17]): 8 µg/mL (≈ 10.7 µM); MIC90 (Streptococcus pyogenes [17]): 8 µg/mL (≈ 10.7 µM); MIC (Streptococcus pyogenes [18]): 4 µg/mL (≈ 5.34 µM); MIC (Streptococcus pyogenes [20]): > 64 µg/mL; MIC (Streptococcus pneumoniae [21]): > 64 µg/mL; MIC (Streptococcus pyogenes [22]): 4 µg/mL (≈ 5.34 µM); MIC (Streptococcus pneumoniae [23]): 1 µg/mL (≈ 1.34 µM); MIC (Streptococcus pyogenes [24]): 16 µg/mL (≈ 21.4 µM); MIC (Streptococcus pneumoniae [25]): > 64 µg/mL; MIC (Streptococcus pyogenes [26]): 16 µg/mL (≈ 21.4 µM); MIC50 (Streptococcus pneumoniae [27]): 0.125 µg/mL (≈ 0.167 µM); MIC (Streptococcus pneumoniae [28]): 2 µg/mL (≈ 2.67 µM); MIC (Streptococcus pneumoniae [29]): > 64 µg/mL
2 | CC[C@H]1OC(=O)[C@@](C)(F)C(=O)[C@H](C)[C@@H](O[C@@H]2O[C@H](C)C[C@H](N(C)C)[C@H]2O)[C@](C)(OC)C[C@@H](C)C(=O)[C@H](C)[C@H]2N(CCCCn3cc(-c4cccc(N)c4)nn3)C(=O)O[C@]12C [SOLITHROMYCIN] | 0.06 (≈ 0.071 µM) | 0.016 (≈ 0.0189 µM) | 0.125 (≈ 0.148 µM) | 0.008 (≈ 0.00947 µM) | 0.03 (≈ 0.0355 µM) | 0.03 (≈ 0.0355 µM) | 0.125 (≈ 0.148 µM) | 0.03 (≈ 0.0355 µM) | 32 (≈ 37.9 µM) | 0.008 (≈ 0.00947 µM) | 0.03 (≈ 0.0355 µM) | 0.03 (≈ 0.0355 µM) | 0.125 (≈ 0.148 µM) | 0.03 (≈ 0.0355 µM) | 0.5 (≈ 0.592 µM) | 1 (≈ 1.18 µM) | 0.06 (≈ 0.071 µM) | 0.002 (≈ 0.00237 µM) | 0.06 (≈ 0.071 µM) | 8 (≈ 9.47 µM) | MIC (Streptococcus pneumoniae [1]): 0.06 µg/mL (≈ 0.071 µM); MIC50 (Streptococcus pneumoniae [30]): 0.125 µg/mL (≈ 0.148 µM); MIC90 (Streptococcus pneumoniae [30]): 0.25 µg/mL (≈ 0.296 µM); MIC (Streptococcus pyogenes [20]): 0.03 µg/mL (≈ 0.0355 µM); MIC (Streptococcus pneumoniae [21]): 1 µg/mL (≈ 1.18 µM); MIC (Streptococcus pyogenes [22]): 0.25 µg/mL (≈ 0.296 µM); MIC (Streptococcus pneumoniae [23]): 0.016 µg/mL (≈ 0.0189 µM); MIC (Streptococcus pyogenes [24]): 0.03 µg/mL (≈ 0.0355 µM); MIC (Streptococcus pneumoniae [25]): 0.03 µg/mL (≈ 0.0355 µM); MIC (Streptococcus pyogenes [26]): 0.06 µg/mL (≈ 0.071 µM); MIC50 (Streptococcus pneumoniae [27]): 0.008 µg/mL (≈ 0.00947 µM); MIC90 (Streptococcus pneumoniae [27]): 0.015 µg/mL (≈ 0.0178 µM); MIC (Streptococcus pneumoniae [28]): 0.008 µg/mL (≈ 0.00947 µM); MIC (Streptococcus pneumoniae [29]): 0.008 µg/mL (≈ 0.00947 µM); MIC50 (Streptococcus pneumoniae [31]): 0.03 µg/mL (≈ 0.0355 µM); MIC90 (Streptococcus pneumoniae [31]): 0.5 µg/mL (≈ 0.592 µM)
